The labels stand for the following.
B1: tRNA (parent)
chain: GUUCCGUUGGCGUAAUGGUAACGCGUCUCCCUCCUAAGGAGAAGACUGCGGGUUCGAGUCCCGUACGGAACG

This sample holds only a part of the variants without activity.

In the data set the parent is B1. The data set can be described thus: yeast fitness relative to wild type (ratio to wild type); higher = fitter; tRNA-Arg(CCU), competitive growth, 37 C, YPD. Summed up:
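Variants of the tRNA-Arg(CCU) gene were chemically synthesised with a 3% per-site mutation rate across 69 sites and placed at the native genomic locus in Saccharomyces cerevisiae. Six parallel replicates of the pooled strains were competed in YPD at 37°C for 24 hours, and gene amplicons from the start and end populations were read by 100-nucleotide paired-end sequencing. Darwinian fitness relative to wild type was derived from changes in genotype frequencies. Genotypes required ≥ 100 starting reads, and estimates < 0.5 were set to 0.5.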
For C22U C34G, the yeast fitness is 0.597.
The same measure for C22U A45U C49A: not above 0.5.
Take C22G C34A A40C A45U: the yeast fitness was found to be 0.665.
Turning to C22G C31G C62U A70U, the yeast fitness is not above 0.5.
Consider C22G C55G, for which the yeast fitness was 0.585.
The same measure for C22G C55A: 0.712.
For C22G U35C C46U C55G, the yeast fitness was not above 0.5.
Turning to C22U A42G, the yeast fitness came to 0.794.
As for C22U A42U, the yeast fitness was 0.749.
With C22U A42C, the yeast fitness is 0.808.
The same measure for C22U C33G C60U C62G: 0.594; for C22U A37G: 0.662.
With C22U C30G, the yeast fitness amounted to 0.515.
For C22U C30U, the yeast fitness worked out at 0.758.
Regarding C22U C30A, the yeast fitness was found to be 0.706.
The same measure for C22U A45U A69U: 0.804.
As for C22U C24G U28A A45C G51A A57C C61U, the yeast fitness was not above 0.5.
In the case of C22G U26C, the yeast fitness stood at 0.971.
Turning to C22U C27U A37G, the yeast fitness is 0.643.
Take C22U C27U G44C: the yeast fitness came to 0.659.
C22U C49U U64A A70U: the yeast fitness is not above 0.5.
The same measure for C22G G23C C27A U28C: 0.533; for C22G U32C: 1.
Regarding C22G U32G, the yeast fitness worked out at 0.626.
The same measure for C22G G25A G50U: 0.593.
As for C22G C46U, the yeast fitness turned out to be 0.929.
On to C22U C27U G51A A57U C61G, for which the yeast fitness is not above 0.5.
C22G U32G G48A G52A: the yeast fitness is not above 0.5.
On to C22G G63C G68U, for which the yeast fitness was 0.52.
The same measure for C22G C31G C61A: not above 0.5.
For C22U C33U C34A G38C, the yeast fitness is not above 0.5.
Consider C22G C66U A69U, for which the yeast fitness worked out at 0.685.
On to C22G C66U A69C, for which the yeast fitness is 0.564.
The same measure for C22U C27A A45G G48C: not above 0.5; for C22G U53A: 0.673; for C22G U53G: 0.503.
With C22U C24U U28C C29G C33A G68C, the yeast fitness came to 0.569.
As for C22U C30U C49G, the yeast fitness came to 0.556.
As for C22G C31G G52C, the yeast fitness is not above 0.5.
Take C22G G51A C60U A70U: the yeast fitness amounted to 0.637.
As for C22G C31A U47C C49G G63C A69U, the yeast fitness is not above 0.5.
The same measure for C22G U47A U54A C61G: not above 0.5; for C22U A40U A43G A65U: 0.536; for C22U C31G C49U: 0.552.
Consider C22G C31U C66G, for which the yeast fitness turned out to be 0.512.
For C22U C24A A42U C61U, the yeast fitness was 0.562.
As to C22U C31G U53A, the yeast fitness was not above 0.5.
Regarding C22G C49G G68A, the yeast fitness worked out at 0.529.
For the variant C22G G51C, the yeast fitness was 0.738.
As to C22G G51A, the yeast fitness came out at 0.749.
The same measure for C22U C30U A57C: 0.528.
On to C22G C61G, for which the yeast fitness came to 0.684.
On to C22G C46A C62U G63A, for which the yeast fitness stood at 0.651.
The same measure for C22G G41C G52A: not above 0.5; for C22U C46A C61U: not above 0.5.
For the variant C22U C34U C55U, the yeast fitness was 0.586.
For the variant C22U A43C U53C C62G, the yeast fitness was not above 0.5.
In the case of C22G U32C U54A G68A, the yeast fitness is not above 0.5.
The same measure for C22G G51C G58A: not above 0.5; for C22G G38A: 0.776; for C22U C30A C31U: not above 0.5.
With C22G C33U A36C A40U, the yeast fitness was 0.665.
In the case of C22U C24U C33G C55G, the yeast fitness is not above 0.5.
For the variant C22G U54A C55U, the yeast fitness is not above 0.5.
The same measure for C22G G25A A37U G39A U47A: not above 0.5; for C22G C49U A65G: 0.785; for C22U A36C C55U U59A: not above 0.5.
As for C22U C34G G39A, the yeast fitness was not above 0.5.
In the case of C22G G50U, the yeast fitness was 0.873.
C22U C24G A69C: the yeast fitness is 0.539.
Regarding C22U C24A A43U A57G, the yeast fitness is not above 0.5.
Regarding C22U C24G C34U A37G G44A, the yeast fitness was not above 0.5.
The same measure for C22U C30G U54C C62G A65U: not above 0.5.
The same measure for C22G C34A G56C: not above 0.5; for C22G G25A C61U: 0.647.
Consider C22G G23A G38A G68C, for which the yeast fitness worked out at 0.572.
For C22U C29A A65U, the yeast fitness was not above 0.5.
Turning to C22G C34A G41A, the yeast fitness is not above 0.5.
For C22U C30U U47A C62U, the yeast fitness is not above 0.5.
Regarding C22U C31G A36U, the yeast fitness is not above 0.5.
The same measure for C22U C31G A43U C49U C60A A70G: not above 0.5; for C22G U47G A65C: not above 0.5; for C22G U54A C55U C66A: not above 0.5.
Regarding C22G U47C G50A, the yeast fitness is not above 0.5.
The same measure for C22U C55G A70C: 0.558; for C22G U32C G38C C60U: not above 0.5; for C22U A43G A57U: 0.59.
Take C22U C31G U35A C49U C66U G67A: the yeast fitness is not above 0.5.
The same measure for C22U C29G C34G A42U U54C G56A: not above 0.5; for C22U C27G A40C: 0.55.
The same measure for C22U C34G A40C C46G: not above 0.5; for C22G C62G A65U: 0.534.
The same measure for C22G C33G G51A: not above 0.5; for C22U A40C G58C A69U: not above 0.5; for C22G C62U A69U: 0.591.
In the case of C22U A40U A65U, the yeast fitness was not above 0.5.
Turning to C22G C49U C60A, the yeast fitness is not above 0.5.
As for C22U C29U G41A C62G, the yeast fitness is not above 0.5.
The same measure for C22U C29U C33U A37C A43U C55A: not above 0.5; for C22G U54C: 0.775; for C22G U54A: 0.591.
The same measure for C22G G38C C60U: not above 0.5; for C22G C62A: 0.787; for C22G U47A C49U: 0.638.
The same measure for C22G U53G C55U: not above 0.5.
For the variant C22U C27U C33A C60U C62G, the yeast fitness amounted to 0.558.
The same measure for C22G C49U C66U: 0.666; for C22G C30U C49G: not above 0.5; for C22U A43U C49U C55G C61U: 0.534.
Turning to C22U C30U C55G, the yeast fitness was not above 0.5.
With C22U C46G C49A U54C G56A C60A A70C, the yeast fitness was not above 0.5.
Regarding C22G C31A A45U, the yeast fitness is 0.621.
For the variant C22U A40G A43U C46G C49G C62U U64C, the yeast fitness is not above 0.5.
Turning to C22U C46G C49G A57G, the yeast fitness is not above 0.5.
Regarding C22U C49G U53A A65G, the yeast fitness is not above 0.5.
Regarding C22G G41A C61G, the yeast fitness was not above 0.5.
On to C22U C49A A69G, for which the yeast fitness was not above 0.5.
As for C22G C31G G58C G67C, the yeast fitness is not above 0.5.
C22U C24G C55U A65G: the yeast fitness was not above 0.5.
Take C22U C24U G50C: the yeast fitness turned out to be 0.618.
The same measure for C22U C31G G51C C62A: not above 0.5.
Regarding C22U C49G U53A G63C, the yeast fitness was 0.609.
In the case of C22U C24G C30U G44A G56A, the yeast fitness was not above 0.5.
With C22U C24U, the yeast fitness is 0.885.
Turning to C22U C24G, the yeast fitness was 0.583.
The same measure for C22U C33G C34A A43C C55U: not above 0.5; for C22G U35A A57G C62A: 0.567.
The same measure for C22U A36G G51A C66U: 0.588.
Regarding C22G G39C, the yeast fitness worked out at 0.823.
On to C22G G39A, for which the yeast fitness was 0.773.
C22G C31G A69C: the yeast fitness was 0.566.
As to C22G G23C A43C G50C A70U, the yeast fitness came to 0.517.
The same measure for C22U C33U A43U G52A: not above 0.5.
In the case of C22U C34U C60G A69G, the yeast fitness was found to be 0.58.
In the case of C22G C66A, the yeast fitness was determined as 0.704.
C22U C31G G56U: the yeast fitness worked out at 0.528.
As to C22U C46U G51C, the yeast fitness was not above 0.5.
The same measure for C22G C30U C49A A57U C61U: 0.548; for C22G G52C G68C: not above 0.5; for C22U C24G C61A: 0.53.
The same measure for C22U A57U C66U: 0.553; for C22G G41A C62A G63C: 0.615; for C22G G50U A57G: not above 0.5.
For the variant C22U C24U U47C, the yeast fitness was found to be 0.705.
On to C22U C46U, for which the yeast fitness came to 0.995.
For C22U C46G, the yeast fitness is 0.835.
The same measure for C22U C46A: 0.975.
Regarding C22G G23C C27A U28C G67A A70G, the yeast fitness is not above 0.5.
As to C22G C31G C55U C61G C62G, the yeast fitness was not above 0.5.
On to C22U C33U G52A C66U, for which the yeast fitness was not above 0.5.
In the case of C22G G52A C55U, the yeast fitness was not above 0.5.
As for C22G G58C, the yeast fitness stood at 0.971.
On to C22G G52A U53A, for which the yeast fitness was not above 0.5.
Take C22U C31G: the yeast fitness worked out at 0.834.
As for C22U C31U, the yeast fitness amounted to 0.94.
On to C22U C33G C55G, for which the yeast fitness was 0.537.
In the case of C22G C31U A65G, the yeast fitness is 0.867.
C22G C49A G56C G58C C60A: the yeast fitness is not above 0.5.
With C22G U28A G44A, the yeast fitness was not above 0.5.
As for C22U A42U G51C C62U A70U, the yeast fitness is 0.505.
For the variant C22U C29U C49A, the yeast fitness is not above 0.5.
The same measure for C22U C29G A42G: 0.697; for C22U C24G U28A A45C A57C C61U: 0.581; for C22U C30G A65C C66U: 0.62.
In the case of C22U C24A C27U A43C, the yeast fitness was not above 0.5.
Consider C22U A40U C61A G68A, for which the yeast fitness is not above 0.5.
As to C22G G51A A70U, the yeast fitness was 0.665.

The values are drawn from the RNAGym collection of RNA variant scans (doi:10.1126/science.aae0568).
